# Compound activity as filed in PubChem.
# A selection: hits, their analogues and other compounds. The true share with any hit is near 3.1%.
# hERG protect = compounds protecting human hERG from proarrhythmic drug block | CHO-hERG, FluxOR thallium flux, dofetilide IC70 present | activation (rescue from dofetilide block), less the hit threshold, % at 10 µM | actives 0.51% (n = 310,000);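 active = activation above the mean of controls blocked by dofetilide plus 5 SD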;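 note: thallium influx through hERG after potassium depolarization seen as dye fluorescence rise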
# KCNQ1 pot = potentiates or activates the human KCNQ1 potassium channel | actives 0.35% (n = 310,000) | P51787 | CHO-K1 KCNQ1, thallium flux FluxOR fluorescence; hits give high values | B-score at 10 µM;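 active = fluorescence ratio B-score, a plate-corrected score, at least three library SD, with initial intensity B-score within 5 SD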
# Target sequence (P51787 whole entry, looked up): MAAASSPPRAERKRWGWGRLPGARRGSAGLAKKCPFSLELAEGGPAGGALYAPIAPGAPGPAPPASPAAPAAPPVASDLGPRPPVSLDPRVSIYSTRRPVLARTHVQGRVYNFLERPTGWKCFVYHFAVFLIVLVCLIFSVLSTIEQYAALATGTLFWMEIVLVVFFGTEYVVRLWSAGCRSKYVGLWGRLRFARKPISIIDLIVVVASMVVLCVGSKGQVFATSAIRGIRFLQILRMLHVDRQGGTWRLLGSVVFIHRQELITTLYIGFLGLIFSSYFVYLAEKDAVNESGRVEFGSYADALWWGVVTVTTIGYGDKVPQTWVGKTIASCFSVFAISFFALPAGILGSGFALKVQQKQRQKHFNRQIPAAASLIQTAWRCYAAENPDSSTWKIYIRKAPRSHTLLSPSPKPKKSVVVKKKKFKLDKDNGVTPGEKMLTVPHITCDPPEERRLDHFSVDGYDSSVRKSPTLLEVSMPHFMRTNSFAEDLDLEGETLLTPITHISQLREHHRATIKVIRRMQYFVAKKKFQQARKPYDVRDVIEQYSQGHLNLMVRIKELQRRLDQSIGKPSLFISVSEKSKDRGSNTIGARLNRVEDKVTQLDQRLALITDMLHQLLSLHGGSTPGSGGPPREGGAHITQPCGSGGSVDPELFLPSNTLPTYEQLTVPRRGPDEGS
#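 Doses: Single concentration per compound, DMSO matched to controls | Test system: KCNQ1-transfected CHO-K1 cells | Timing: 90 min dye loading and 20 min compound exposure, both at room temperature | Measured by: Kinetic FluxOR thallium fluorescence, 10-s 1-Hz baseline, 110-s post-stimulus read | Medium: Assay buffer with matched DMSO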
# KCNK3 block = human KCNK3 channel inhibition, primary screen. O14649. actives 0.84% (n = 340,000). AID 602410. B-score at 10 µM. CHO-KCNK3 thallium flux, FluxOR fluorescence; hits give low values;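 active = B-score under library mean minus 4 SD, starting fluorescence ratio at most library mean plus 5 SD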;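 note: more negative B-score means stronger inhibition of thallium flux through KCNK3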
# KCNQ1 inh = blocks the human KCNQ1 potassium channel; actives 1.3% (n = 310,000); CHO-K1 KCNQ1, FluxOR thallium flux fluorescence; hits give high values; B-score at 10 µM; P51787; AID 2642;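 active = compounds whose thallium flux B-score, printed positive for inhibition, exceeds three library SD while starting fluorescence stays within three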;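 note: channel opened by potassium depolarization with thallium stimulus after 20 min compound exposure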
# KCNK9 block = blocks the human KCNK9 two-pore domain potassium channel; Q9NPC2; HEK293 KCNK9, FluxOR thallium flux fluorescence; hits give low values; B-score at 10 µM; actives 1.2% (n = 310,000); AID 488922;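 active = ratio B-score over 3 SD below the library mean, with starting fluorescence within 5 SD of its mean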;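 note: negative B-score means less thallium flux so channel inhibition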
# KCNK3 confirm = human KCNK3 channel inhibition, confirmation assay. ratio percent of control, % at 10 µM. actives 99% (n = 2,400). AID 651638. shares compounds with KCNK3 block. CHO-KCNK3 thallium flux, FluxOR fluorescence; 0% buffer, 100% carvedilol maximal block;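 active = ratio percent of control, averaged over triplicates, above buffer control mean plus 5 SD, cut at about 64% in these data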;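 note: ratio is the fluorescence rise from min to max over baseline after thallium stimulus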
# KCNK3 uninduced = KCNK3 inhibitor counter-screen hit in non-induced cells. shares compounds with KCNK3 block. non-induced KCNK3 parental cells, FluxOR thallium flux; hits give low values. thallium flux ratio (lower = more inhibition) at 10 µM. actives 40% (n = 2,400). AID 651747;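 active = thallium flux ratio, averaged over three wells, more than 5 SD below the buffer control mean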;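 note: host cells are CHO cells without KCNK3 induction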
# Numbers stand for hits; – = inactive; · = no result shown.
SMILES,hERG protect,KCNQ1 pot,KCNK3 block,KCNQ1 inh,KCNK9 block,KCNK3 confirm,KCNK3 uninduced
COc1ccc(-c2nc3ccccn3c2CN2CCN(c3ccccc3F)CC2)cc1,–,–,-8.78,–,–,106.3,0.157
CCn1c(O)c(/C=N/N=C/c2ccccc2)c2ccc(C3=NNC(=O)CC3)cc21,–,–,-8.9,–,–,131,0.12
COc1ccccc1C(=O)NCCC(=O)N1CCCC(C(F)(F)F)C1 (stereo not given),–,–,-9.5,–,–,77,–
S=C(Nc1ccc(Oc2ccccc2)cc1)NC1CCCCCC1,–,–,–,–,–,·,·
CC(C)(C)c1nnc2sc(SCC(=O)N3CCCCC3)nn2c1=O,·,·,–,·,·,·,·
Cc1cc(N2CCC(C)CC2)c(F)cc1[N+](=O)[O-],–,–,–,–,–,·,·
CN(Cc1cccc([N+](=O)[O-])c1)Cc1cccc2ccccc12,–,–,-11.4,6,-6.84,113.7,0.151
CCCCCc1cc(O)c2c(C)cc(=O)oc2c1,–,–,–,–,–,·,·
CC(C)N(C(=O)[C@H]1C[C@H](CC(=O)NCc2cccc(C(F)(F)F)c2)C(=O)N2CCc3c([nH]c4ccc(Cl)cc34)[C@]12C)C(C)C,·,·,–,·,·,·,·
COc1ccccc1N(C)S(=O)(=O)c1ccc(C(=O)Nc2cccc(Br)c2)cc1,·,·,-12.4,·,·,125.0,–
Cc1cc(N2CCCC2)c(F)cc1/C=C\[N+](=O)[O-],–,–,-10,–,–,128,0.099
CCOC(=O)C1CCN(S(=O)(=O)c2ccc3c(c2)NC(=O)C(C)C(=O)N3)CC1 (stereo not given),–,–,–,–,–,·,·
O=C(/C=C/c1ccc([N+](=O)[O-])cc1)c1ccco1,–,–,–,–,–,·,·
CCC/C=C(\CCC)C(NC(=O)CCc1ccccc1)c1ccc(C(F)(F)F)cc1 (stereo not given),–,–,·,–,–,·,·
CCOC(=O)c1ccc(-n2c(CN(CC)CC)nc3ccc([N+](=O)[O-])cc3c2=O)cc1,–,–,–,–,–,·,·
O=C(c1cc(-c2cccc(O)c2)on1)N1CCCCCC1,–,–,-11,–,–,68,–
O=C(Nc1ccccc1)N(CCN1CCOCC1)Cc1cccc(Cl)c1,–,–,-11.6,–,–,94.0,–
O=C(NC(=S)Nc1cccnc1)c1ccccc1,–,–,–,–,–,·,·
CC(C)C(CCNC(=O)CN1C(=O)c2ccccc2C1=O)c1ccco1 (stereo not given),–,–,–,–,–,·,·
COc1cc(OC)c(C2CC(=O)N3CN(C)CSC3=C2C#N)cc1OC (stereo not given),–,–,–,–,–,·,·
O=[N+]([O-])c1ccc(C2CCCC/C2=N/OCc2ccccc2F)c([N+](=O)[O-])c1 (stereo not given),–,–,-8.7,12,–,121,–
COc1cc(OC)c(OC)cc1/C=C1\CC(C)C/C(=C\c2cc(OC)c(OC)cc2OC)C1=O (stereo not given),–,–,-13.6,8,–,154.3,0.066
COc1ccc(C(=O)Nc2ccccc2C(=O)Nc2ccncc2)cc1,–,–,–,–,–,·,·
COc1ccccc1CN1C(=O)CN(C2CCCCCC2)C(=O)C1c1ccc(F)cc1 (stereo not given),–,–,–,–,–,·,·
COc1cc(CNCc2cccnc2)ccc1OCC(=O)NC1CCCCC1,–,–,–,–,–,·,·
CCOc1ccccc1NC(=O)C(NCCc1ccc(OC)cc1)c1ccccc1 (stereo not given),–,–,-10,6,–,132,0.13
